Measured values taken from ChEMBL document CHEMBL1132435 (J Med Chem, 1999).
Where a SMILES comes first, the peptide text is derived from it. [ ]: non-standard residue; d: D form. The star is where a group is joined. X1 = COc1ccc(C[C@@H](CN[C@@H](CCCNC(=N)N)C(=O)O)N*)cc1; Hyp = O=C(O)[C@@H]1C[C@@H](O)CN1; 2Thi = N[C@@H](Cc1cccs1)C(=O)O

How the values were obtained:
[1] = molecular target: T1, B2 bradykinin receptor (Homo sapiens, UniProt P30411); test: Binding affinity against human cloned Bradykinin receptor B2 expressed in CHO cells using [3H]-bradykinin as radioligand; type: cell-based
T1 sequence (P30411 whole entry): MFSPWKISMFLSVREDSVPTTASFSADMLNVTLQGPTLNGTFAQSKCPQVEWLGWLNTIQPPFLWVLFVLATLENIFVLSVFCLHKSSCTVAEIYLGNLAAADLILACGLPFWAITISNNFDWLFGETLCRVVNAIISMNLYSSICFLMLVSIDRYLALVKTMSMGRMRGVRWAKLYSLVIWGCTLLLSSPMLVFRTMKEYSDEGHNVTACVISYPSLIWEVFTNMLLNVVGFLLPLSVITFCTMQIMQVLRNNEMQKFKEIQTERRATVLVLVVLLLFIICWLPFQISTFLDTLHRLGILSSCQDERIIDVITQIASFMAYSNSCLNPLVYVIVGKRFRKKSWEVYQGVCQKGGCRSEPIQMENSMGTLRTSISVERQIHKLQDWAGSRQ
How it was run: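 Membranes of stably transfected CHO cells (human or rat B2 receptor), prepared in 20 mM TES pH 6.8 with 1 mM 1,10-phenanthroline, 140 µg/mL bacitracin and 0.1% BSA, spun at 40 000g. Filtration on PEI-soaked GF/B filters.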

[2] = molecular target: T2, B1 bradykinin receptor (Homo sapiens, UniProt P46663); test: Binding affinity against human cloned Bradykinin receptor B1 expressed in HEK 293 cells using [3H]des-Arg10-[Leu9]-kallidin as radioligand
T2 sequence (P46663 whole entry): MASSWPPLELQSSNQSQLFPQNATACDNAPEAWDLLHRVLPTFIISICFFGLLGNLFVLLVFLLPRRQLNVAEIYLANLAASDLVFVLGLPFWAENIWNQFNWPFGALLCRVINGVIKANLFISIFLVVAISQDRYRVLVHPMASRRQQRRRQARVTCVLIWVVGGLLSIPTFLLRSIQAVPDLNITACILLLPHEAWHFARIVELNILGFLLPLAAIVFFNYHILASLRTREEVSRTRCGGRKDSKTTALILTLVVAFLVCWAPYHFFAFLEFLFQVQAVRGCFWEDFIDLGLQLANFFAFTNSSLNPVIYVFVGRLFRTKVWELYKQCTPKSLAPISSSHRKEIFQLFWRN

[3] = molecular target: T3, B2 bradykinin receptor (Rattus norvegicus, UniProt P25023); test: Binding affinity against rat bradykinin B2 receptors expressed in CHO cells using [3H]bradykinin as radioligand; type: cell-based
T3 sequence (P25023 whole entry): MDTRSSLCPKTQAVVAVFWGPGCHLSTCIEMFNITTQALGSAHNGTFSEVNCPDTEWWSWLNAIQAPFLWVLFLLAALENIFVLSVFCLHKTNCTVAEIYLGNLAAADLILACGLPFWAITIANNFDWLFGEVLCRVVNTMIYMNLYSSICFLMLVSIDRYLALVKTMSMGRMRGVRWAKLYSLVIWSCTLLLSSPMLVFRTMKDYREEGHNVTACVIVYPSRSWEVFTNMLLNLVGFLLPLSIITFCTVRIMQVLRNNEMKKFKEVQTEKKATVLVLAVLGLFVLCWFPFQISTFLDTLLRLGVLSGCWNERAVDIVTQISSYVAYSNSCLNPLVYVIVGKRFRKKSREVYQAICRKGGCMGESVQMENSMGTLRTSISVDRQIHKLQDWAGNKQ
How it was run: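 Membranes of stably transfected CHO cells (human or rat B2 receptor), prepared in 20 mM TES pH 6.8 with 1 mM 1,10-phenanthroline, 140 µg/mL bacitracin and 0.1% BSA, spun at 40 000g. […] Filtration on PEI-soaked GF/B filters. Ki, means ± SEM (n = 3 or 4).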

[4] = species on record: Homo sapiens; test: Agonistic activity on human umbilical vein(HUV) in absence of inhibitors; type: functional
How it was run: (§1)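 Human umbilical vein segments; cumulative concentration-response to agonist measured as contraction, run with or without protease inhibitors. Maximal contraction of each segment obtained after washout with U46619 (1 μM).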

[5] = species on record: Homo sapiens; test: (§2) Agonistic activity on human umbilical vein(HUV) in presence of inhibitors; type: functional; how it was run: as §1
[6] = species on record: Rattus norvegicus; test: (§3) Agonistic activity on rat uterus(RUT) in presence of inhibitors; type: functional
How it was run: (§4)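 Uterus from female Sprague–Dawley rats (250-300 g) pretreated with diethylstilbestrol 0.1 mg/kg s.c. 18 h before CO2 kill. Tissue placed in Jalon solution (mM: NaCl 154, KCl 5.6, NaHCO3 1.7, MgCl2 1.4, glucose 5.5, CaCl2 0.3). One cumulative concentration-response curve per segment, run with or without protease inhibitors. Maximum per segment taken with angiotensin II (3 μM). Means ± SEM, n = 5; pD2.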

[7] = species on record: Rattus norvegicus; test: Agonistic activity on rat uterus(RUT) in absence of inhibitors; type: functional; how it was run: as §4
[8] = species on record: Rattus norvegicus; test: as §3; type: functional, organism-based; conditions: read-out: pA2 (converted); how it was run: as §4
[9] = species on record: Homo sapiens; test: as §2; type: functional, organism-based; conditions: read-out: pA2 (converted); how it was run: as §1
[10] = molecular target: T3, B2 bradykinin receptor; test: Binding affinity against rat Bradykinin receptor B2 expressed in CHO cells using [3H]-bradykinin as radioligand; type: cell-based
How it was run: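 Competition binding on membranes from stably transfected CHO cells. Cells were scraped into 20 mM TES pH 6.8 with 1 mM 1,10-phenanthroline, 140 µg/mL bacitracine and 0.1% BSA, and membranes were pelleted at 40 000g for 15 min. […] Bound label was collected by filtration on PEI-presoaked GF/B filters and counted by scintillation. n = 3 or 4.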

Ki [1] | Ki [2] | Molecule | pD2 [4] | pD2 [5] | further results
162 nM | > 10000 nM | N=C(N)NCCC[C@@H](N)C(=O)N[C@@H](CCCNC(=N)N)C(=O)N1CCC[C@H]1C(=O)N1CC(O)C[C@H]1C(=O)NCC(=O)N[C@@H](Cc1cccs1)C(=O)N[C@@H](CO)C(=O)N[C@H]1CSc2ccccc2N(CC(=O)N[C@@H](CCCNC(=N)N)C(=O)O)C1=O (stereo partly specified) |  |  | 
0.7 nM | > 10000 nM | NC(N)=NCCC[C@@H](N)C(=O)N[C@@H](CCCN=C(N)N)C(=O)N1CCC[C@H]1C(=O)N1CC(O)C[C@H]1C(=O)NCC(=O)N[C@@H](Cc1cccs1)C(=O)N[C@@H](CO)C(=O)N[C@@H]1CSc2ccccc2N(CC(=O)N[C@@H](CCCN=C(N)N)C(=O)O)C1=O (stereo partly specified) | 6.7 | 6.8 | Ki [3]: 6 nM; pD2 [6]: 7.5; pD2 [7]: 7.2
 | > 10000 nM | N=C(N)NCCC[C@H](NC(=O)CN1C(=O)[C@H](NC(=O)[C@H](CO)NC(=O)[C@H](Cc2ccccc2)NC(=O)CNC(=O)[C@@H]2CCCN2C(=O)[C@@H]2CCCN2C(=O)[C@@H](N)CCCNC(=N)N)CSc2ccccc21)C(=O)O |  |  | 
 |  | NC(N)=NCCC[C@@H](N)C(=O)N[C@@H](CCCN=C(N)N)C(=O)N1CCC[C@H]1C(=O)N1C[C@H](O)C[C@H]1C(=O)NCC(=O)N[C@@H](Cc1cccs1)C(=O)N[C@@H](CO)C(=O)N1Cc2ccccc2C[C@@H]1C(=O)N1[C@H](C(=O)N[C@@H](CCCN=C(N)N)C(=O)O)C[C@@H]2CCCC[C@@H]21 [ICATIBANT] |  |  | Ki [3]: 0.077 nM; Kb [8]: 1.15 nM; Kb [9]: 6.61 nM
19 nM |  | COc1ccc(C[C@@H](CN[C@@H](CCCNC(=N)N)C(=O)O)NC(=O)[C@@H]2CCCN2C(=O)[C@H](CO)NC(=O)[C@H](Cc2cccs2)NC(=O)CNC(=O)[C@@H]2C[C@@H](O)CN2C(=O)[C@@H]2CCCN2C(=O)[C@@H](N)CCCNC(=N)N)cc1 [LABRADIMIL] (H-RP[Hyp]G[2Thi]SP-X1) | 6.9 | 7.1 | 
 |  | H-RPPGFSPFR-OH [BRADYKININ] [listing 1 of 2 here] | 7.4 | 7.9 | pD2 [6]: 8.3; pD2 [7]: 7.33
 |  | H-RPPGFSPFR-OH [BRADYKININ] [listing 2 of 2 here] |  |  | Ki [10]: 0.46 nM
